The values below come from ChEMBL document CHEMBL4811272, “A new sulfated triterpene glycoside from the sea cucumber Colochirus quadrangularis, and evaluation of its antifungal, antitumor and immunomodulatory activities” (Bioorg Med Chem, 2021).

Molecules are shown by their SMILES. ≈ marks a conversion by molar mass, not a printed value. Some results are limits rather than exact numbers.

The subject of assay [1] is A549. Nature of the assay: Cytotoxicity against human A549 cells assessed as reduction in cell viability by sulforhodamine B assay. Format: functional, cell-based. The essentials:
(§1)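 Cells were kept in RPMI-1640 with 10% FBS, 2 mM L-glutamine, 50 μM β-mercaptoethanol and penicillin/streptomycin, at 37 °C in 5% CO2. SRB assay used 100, 10, 1, 0.1 and 0.01 μM, each in triplicate. Percent inhibition was calculated against solvent control OD. IC50 came from Logit curve fitting and is the mean of three independent experiments.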
A general note: The SRB assay estimates cell density from bound dye.

The test system of assay [2] is Candida albicans. Kind of assay: Antifungal activity against Candida albicans ATCC 76615 by microplate reader assay. Format: functional. Conditions: ATTCC76615. In outline:
(§2)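 Broth microdilution read by optical density at 630 nm. MIC80 is the first well with about 80% less growth than the drug-free well. Each concentration was run in three replicate wells, and values are means of three independent experiments.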

The subject of assay [3] is Cryptococcus neoformans. Kind of assay: Antifungal activity against Cryptococcus neoformans ATCC 32609 by microplate reader assay. Conditions: ATTCC32609. The format is functional. The essentials:
as §2

Assay [4] deals with Candida tropicalis. Nature of the assay: Antifungal activity against clinical strain Candida tropicalis by microplate reader assay. Format: functional. The essentials:
as §2

The subject of assay [5] is Candida parapsilosis. Kind of assay: Antifungal activity against clinical strain Candida parapsilosis by microplate reader assay. The format is functional. Conditions: Lodderomyces parapsilosis. In outline:
as §2

Assay [6] relates to MKN-28. Nature of the assay: Cytotoxicity against human MKN-28 cells assessed as reduction in cell viability by sulforhodamine B assay. The format is functional, cell-based. The essentials:
as §1

Assay [7] has as its system MCF7. Nature of the assay: Cytotoxicity against human MCF7 cells assessed as reduction in cell viability by sulforhodamine B assay. The format is functional, cell-based. In outline: as §1
Assay [8] deals with HCT-116. Nature of the assay: Cytotoxicity against human HCT-116 cells assessed as reduction in cell viability by sulforhodamine B assay. Format: functional, cell-based. The essentials: as §1
Assay [9] has as its system Bel-7402. Nature of the assay: Cytotoxicity against human Bel-7402 cells assessed as reduction in cell viability by sulforhodamine B assay. Format: functional, cell-based. The essentials: as §1
A short description of assay [10]: Cytotoxicity against human HO-8910 cells assessed as reduction in cell viability by sulforhodamine B assay. Format: functional, cell-based. In outline:
as §1

The subject of assay [11] is HL-60. Kind of assay: Cytotoxicity against human HL-60 cells assessed as reduction in cell viability by sulforhodamine B assay. The format is functional, cell-based. The essentials: as §1
The test system of assay [12] is SPC-A4. Nature of the assay: Cytotoxicity against human SPC-A4 cells assessed as reduction in cell viability by sulforhodamine B assay. The format is functional, cell-based. In outline: as §1
Assay [13] has as its system Bel-7402. Kind of assay: Antitumor activity against human Bel-7402 cells implanted in BALB/c-nu mouse assessed as tumor growth inhibition at 100 mg/kg, IG administered everyday for 7 days relative to control. Format: functional. Conditions: Bel-7402, po, 168 h, time 7 day, read-out: TGI.
Assay [14] has as its system Pyricularia oryzae. Kind of assay: Antifungal activity against Pyricularia oryzae P-2B by measuring minimum morphological deformation concentration. The format is functional. Conditions: read-out: MEC.
The subject of assay [15] is CCRF S-180. Nature of the assay: Antitumor activity against mouse S-180 cells implanted in KM mouse assessed as tumor growth inhibition at 25 mg/kg, IG administered everyday for 7 days relative to control. Format: functional. Conditions: CCRF S-180, po, 168 h, time 7 day, read-out: TGI. In outline: (§3)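 S-180 or H22 cells, about 2.5 × 10⁶ per mouse, injected s.c. in the right axilla of wild-type KM mice. Randomized after 24 h and dosed intragastrically for 7 days; sacrificed 24 h after the last dose. TGI = (W_C − W_T)/W_C × 100% from average tumor weight. n = 8; one-way ANOVA vs vehicle.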

The subject of assay [16] is H22. Kind of assay: Antitumor activity against mouse H22 cells implanted in KM mouse assessed as tumor growth inhibition at 25 mg/kg, IG administered everyday for 7 days relative to control. Format: functional. Conditions: H22, po, 168 h, time 7 day, read-out: TGI. The essentials: as §3

As for `CO[C@@H]1[C@@H](O)[C@H](O[C@@H]2[C@@H](O)[C@H](O[C@H]3[C@H](O)[C@@H](O)[C@H](O[C@H]4[C@H](O[C@H]5CC[C@@]6(C)C(CC=C7[C@H]6CC[C@]68C(=O)O[C@@](C)(CCC=C(C)C)[C@H]6[C@@H](OC(C)=O)C[C@@]78C)C5(C)C)OC[C@@H](OS(=O)(=O)[O-])[C@@H]4O)O[C@@H]3C)OC[C@H]2O)O[C@H](CO)[C@H]1O.[Na+]` (some centres not stated), the IC50 – broadly, the point on the concentration scale where inhibition reaches its midpoint – amounted to 1700 nM in assay [1]; 2810 nM in [6]; 2300 nM in [7]; 1610 nM in assay [8]; 2400 nM in assay [9]; 2320 nM in assay [10]. Besides, the IC50 in assay [11] amounted to 1650 nM; in [12] it was 3670 nM. The MIC80 (commonly an inhibitory concentration at the 80% level, which refers to growth in some studies and to a panel of isolates in others) in assay [2] is 20 µg/mL; in assay [3], 25 µg/mL; in assay [4] it was 30 µg/mL; in assay [5] it was 32 µg/mL.

As to `C=C(C)CCC[C@]1(C)OC(=O)[C@]23CC[C@@H]4C(=CCC5C(C)(C)[C@@H](O[C@@H]6OC[C@@H](OS(=O)(=O)O)[C@H](O)[C@H]6O[C@@H]6O[C@H](C)[C@@H](O[C@@H]7OC[C@@H](O)[C@H](O[C@@H]8O[C@H](CO)[C@@H](O)[C@H](OC)[C@H]8O)[C@H]7OS(=O)(=O)O)[C@H](O)[C@H]6O)CC[C@@]54C)[C@]2(C)C[C@H](OC(C)=O)[C@@H]31.[Na+].[Na+].[Na+]` (some centres not stated), the IC50 in assay [1] was 750 nM; in [6] it was 2030 nM; in [7], 1790 nM; in assay [8] it was 930 nM; in assay [9], 1300 nM; in assay [10] it was 1900 nM. Besides, the IC50 in assay [11] turned out to be 650 nM; in assay [12], 1300 nM. The MIC80 came out at 4 µg/mL in assay [2], 16 µg/mL in assay [3], 8 µg/mL in [4] and 4 µg/mL in assay [5].

In the case of `C=C(C)CCC[C@]1(C)OC(=O)[C@]23CC[C@@H]4C(=CCC5C(C)(C)[C@@H](O[C@@H]6OC[C@@H](OS(=O)(=O)[O-])[C@H](O)[C@H]6O[C@@H]6O[C@H](C)[C@@H](O[C@@H]7OC[C@@H](O)[C@H](O[C@@H]8O[C@H](CO)[C@@H](O)[C@H](OC)[C@H]8O)[C@H]7O)[C@H](O)[C@H]6O)CC[C@@]54C)[C@]2(C)CC(=O)[C@@H]31.[Na+]` (some centres not stated), the IC50 was determined as 1300 nM in [1]; 1820 nM in assay [6]; 1560 nM in [7]; 1090 nM in [8]; 1300 nM in assay [9]; 1900 nM in assay [10]. Further, the IC50 in assay [11] is 1950 nM; in assay [12], 1500 nM. Besides, the MIC80 in assay [2], in assay [3], in [4] and in assay [5] was 25 µg/mL in each case.

On to `O=c1[nH]c(=O)n(C2CCCO2)cc1F` (configuration not stated) [TEGAFUR], for which, in [13], the inhibition in vivo at 100 mg/kg amounted to 81.8%.

`CCC(C)n1ncn(-c2ccc(N3CCN(c4ccc(OCC5COC(Cn6cncn6)(c6ccc(Cl)cc6Cl)O5)cc4)CC3)cc2)c1=O` (configuration not stated) [ITRACONAZOLE]: the MIC80 was less than 0.125 µg/mL in [2], 2 µg/mL (≈ 2.83 µM) in assay [3], 1 µg/mL (≈ 1.42 µM) in [4] and less than 0.125 µg/mL in assay [5].

Regarding `O=c1[nH]cc(F)c(=O)[nH]1` [FLUOROURACIL], the minimal effective concentration in assay [14] was no more than 5 µg/mL. Also, the inhibition in vivo at 25 mg/kg in assay [15] and in assay [16] was 39.4% each time.

For `OC(Cn1cncn1)(Cn1cncn1)c1ccc(F)cc1F` [FLUCONAZOLE], the MIC80 worked out at 0.25 µg/mL (≈ 0.816 µM) in assay [2], 2 µg/mL (≈ 6.53 µM) in [3], 1 µg/mL (≈ 3.27 µM) in assay [4] and 0.5 µg/mL (≈ 1.63 µM) in assay [5].

Turning to `CN(C/C=C/C#CC(C)(C)C)Cc1cccc2ccccc12` [TERBINAFINE], the MIC80 in assay [2] was 32 µg/mL (≈ 110 µM); in assay [3] it was less than 0.125 µg/mL; in [4], less than 0.125 µg/mL; in assay [5], less than 0.125 µg/mL.
